# Residues, ends and D or L forms follow the SMILES beside them. *: point of attachment. βNA = c1ccc2cc(N*)ccc2c1
# What was measured:
# [1] = test system: E. faecalis KA247; test: Agar well-diffusion, inhibition zone; assay type: cell-based, Enterococcus faecalis
# Procedure, shortened: (§1)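 Clinical MDR isolates from complicated UTI patients. Suspensions were made in Tryptic Soya and Sabouraud broths from subcultures on Tryptic Soya and Sabouraud agar plates. Agar well diffusion followed CLSI guidelines, with test compounds applied at 10 μM in DMSO. Fosfomycin and fluconazole were positive controls and DMSO the negative control. Zone diameters were read in mm, in triplicate.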
# [2] = test system: S. aureus KA112; test: Agar well-diffusion, inhibition zone; assay type: cell-based, Staphylococcus aureus
# Procedure, shortened: as §1
# [3] = test system: E. coli KA780; test: Agar well-diffusion, inhibition zone; assay type: cell-based, Escherichia coli
# Procedure, shortened: as §1
# [4] = test system: P. mirabilis KA320; test: Agar well-diffusion, inhibition zone; assay type: cell-based, Proteus mirabilis
# Procedure, shortened: as §1
# [5] = test system: C. albicans KA205; test: Agar well-diffusion, inhibition zone; assay type: cell-based, Candida albicans; details: for zone of inhibition at 10 µM: Candida albicans, KA205, read-out: Average diameter of inhibition zone (ZI)
# Procedure, shortened: as §1
# [6] = test system: C. tropicalis KA205; test: Agar well-diffusion, inhibition zone; assay type: cell-based, Candida tropicalis; details: for zone of inhibition at 10 µM: Candida tropicalis, KA205, read-out: Average diameter of inhibition zone (ZI)
# Procedure, shortened: as §1
# [7] = test system: E. faecalis KA247; test: Broth microdilution MIC and MBC; assay type: cell-based; details: Enterococcus faecalis, KA247, 24 h
# [8] = test system: S. aureus KA112; test: Broth microdilution MIC and MBC; assay type: cell-based; details: Staphylococcus aureus; for MIC: KA112, 24 h; for MBC: KA112, read-out: MBC/MIC
# [9] = test system: E. coli KA780; test: Broth microdilution MIC and MBC; assay type: cell-based; details: Escherichia coli; for MIC: KA780, 24 h; for MBC: KA780, read-out: MBC/MIC
# [10] = test system: P. mirabilis KA320; test: Broth microdilution MIC and MBC; assay type: cell-based; details: Proteus mirabilis; for MIC: KA320, 24 h; for MBC: KA320, read-out: MBC/MIC
# [11] = test system: C. albicans KA205; test: Broth microdilution MIC and MFC; assay type: cell-based; details: Candida albicans; for MIC: KA205, 24 h; for MFC: KA205, read-out: MFC/MIC
# [12] = test system: C. tropicalis KA205; test: Broth microdilution MIC and MFC; assay type: cell-based; details: Candida tropicalis; for MIC: KA205, 24 h; for MFC: KA205, read-out: MFC/MIC
# [13] = test system: E. faecalis KA247; test: Checkerboard microdilution synergy with fosfomycin; assay type: cell-based, Enterococcus faecalis
# [14] = test system: S. aureus KA112; test: Checkerboard microdilution synergy with fosfomycin; assay type: cell-based, Staphylococcus aureus
# [15] = test system: E. coli KA780; test: Checkerboard microdilution synergy with fosfomycin; assay type: cell-based, Escherichia coli
# [16] = test system: P. mirabilis KA320; test: Checkerboard microdilution synergy with fosfomycin; assay type: cell-based, Proteus mirabilis
# [17] = test system: C. albicans KA205; test: Checkerboard microdilution synergy with fluconazole; assay type: cell-based, Candida albicans
# [18] = test system: C. tropicalis KA205; test: as above; assay type: cell-based, Candida tropicalis
# [19] = test system: MDR microbial isolates; test: Time-kill kinetics, whole panel; assay type: cell-based; details: all pathogenic isolates
# Procedure, shortened: (§2)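 Untreated organisms served as controls. Bacteria were sampled at 0, 2, 4, 6, 8, 12, 18 and 24 h, and fungi at 0, 2, 4, 6, 8, 18, 24 and 48 h. Counts were made by plate count and plotted as log10 CFU mL−1 versus time.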
# [20] = test system: bacterial isolates; test: Time-kill kinetics, bacterial isolates; assay type: cell-based; details: at MIC
# Procedure, shortened: as §2
# [21] = test system: fungal isolates; test: Time-kill kinetics, fungal isolates; assay type: cell-based; details: at MIC
# Procedure, shortened: as §2
# [22] = test system: fosfomycin-resistant (FO-R) E. coli KA780; test: SEM of outer membrane integrity; assay type: cell-based; details: at MIC, compared with DMSO
# [23] = test system: BNL: mouse normal liver cells; test: SRB cytotoxicity assay on normal cells; assay type: cell-based
# Procedure, shortened: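 Mouse normal liver BNL cells were grown in DMEM with 10% heat-inactivated FBS, penicillin and streptomycin, at 37 °C in 5% CO2. […] SRB assay: 10% TCA fixation at 4 °C for 1 h, 0.4% SRB for 10 min at room temperature, 1% acetic acid washes, 10 mM Tris solubilisation, absorbance at 540 nm. Mean of three, with SD.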
# [24] = target: E. coli MurA enzyme (Escherichia coli, UniProt P0A749); test: MurA enzyme inhibition assay; assay type: biochemical
# Chain of E. coli MurA enzyme (P0A749 whole entry): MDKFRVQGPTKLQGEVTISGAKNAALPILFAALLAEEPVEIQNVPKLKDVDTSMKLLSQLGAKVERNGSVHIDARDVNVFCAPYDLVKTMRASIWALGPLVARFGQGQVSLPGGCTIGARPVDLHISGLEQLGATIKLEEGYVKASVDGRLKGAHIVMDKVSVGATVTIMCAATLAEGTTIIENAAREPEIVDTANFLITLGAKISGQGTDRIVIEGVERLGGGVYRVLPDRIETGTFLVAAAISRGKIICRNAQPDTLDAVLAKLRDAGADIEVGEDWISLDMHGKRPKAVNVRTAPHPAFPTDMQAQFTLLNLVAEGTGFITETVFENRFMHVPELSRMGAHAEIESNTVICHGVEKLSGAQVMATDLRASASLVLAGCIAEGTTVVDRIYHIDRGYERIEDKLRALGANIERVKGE
# [25] = Physical and chemical stability after gamma irradiation; assay type: physicochemical; details: gamma radiation 3.0 kGy to 20.0 kGy
# Procedure, shortened: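 Compound powders in sterile tubes were irradiated by a 60Co source at 3.0, 5.0, 7.0, 10.0, 15.0 and 20.0 kGy, at a dose rate of 0.9 kGy h−1. Non-irradiated and irradiated samples were checked for physical and chemical changes by UV-VIS spectrophotometry at 560 nm.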
# [26] = test system: bacterial isolates; test: Broth microdilution MIC/MBC, bacterial panel; assay type: cell-based; details: pyrrole 6b versus thiophene 6a; bacteria
# [27] = test system: fungal isolates; test: Agar well-diffusion, inhibition zone, fungal panel; assay type: cell-based
# Procedure, shortened: as §1
# [28] = test system: MDR bacterial and fungal isolates; test: Broth microdilution MIC/MBC/MFC, whole panel; assay type: cell-based; details: bactericidal/fungicidal if MBC or MFC not greater than four times the MIC
# [29] = test system: fungal isolates; test: Broth microdilution MIC/MFC, fungal panel; assay type: cell-based
# [30] = test system: E. coli Kam3-AcrB; test: Ethidium bromide; assay type: cell-based; details: phosphonates 0.06 to 2 μg mL^−1; PaβN 20 μg mL^−1
# Procedure, shortened: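 E. coli Kam3-AcrB (pSYC plasmid encoding AcrB) was grown to mid-log phase in TS broth and pelleted at 5000×g for 5 min at 4 °C. Cells were washed twice in PBS pH 7.4 and adjusted to OD600 ≈0.5. Cells were treated with phosphonates (0.06–2 μg mL−1) or 0.1% DMSO for 12 h, then combined with EtBr, 25 mM glucose (final) and PaβN 20 μg mL−1. Fluorescence was read over 38 min, […], as RFU.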
# [31] = 10 μM (DMSO), mean of three ± SEM
structure (smiles),measurement,setting,value
"CN(C)c1ccc(C(Nc2nc3c(-c4ccc([N+](=O)[O-])cc4)nn(-c4ccccc4)c3s2)P(=O)(Oc2ccccc2)Oc2ccccc2)cc1 (stereo not drawn) [Compound 5b, Diphenyl((4-(dimethylamino)phenyl)((3-(4-nitrophenyl)-1-phenyl-1H-pyrazolo[4,3-d]thiazol-5-yl)amino)methyl)phosphonate]",Average diameter of inhibition zone (ZI),[1]; [31],23 ± 0.88 mm
same,Average diameter of inhibition zone (ZI),[2]; [31],24 ± 0.03 mm
same,Average diameter of inhibition zone (ZI),[3]; [31],25 ± 0.00 mm
same,Average diameter of inhibition zone (ZI),[4]; [31],23 ± 0.78 mm
same,Average diameter of inhibition zone (ZI),[5]; [31],22 ± 0.22 mm
same,Average diameter of inhibition zone (ZI),[6]; [31],21 ± 0.32 mm
same,MIC,[7],0.125 µg/mL
same,MIC,[8],0.06 µg/mL
same,MBC,[8],1 µg/mL
same,MIC,[9],0.06 µg/mL
same,MBC,[9],0.5 µg/mL
same,MIC,[10],0.25 µg/mL
same,MBC,[10],0.5 µg/mL
same,MIC,[11],0.125 µg/mL
same,MFC,[11],1 µg/mL
same,MIC,[12],0.5 µg/mL
same,MFC,[12],0.5 µg/mL
same,combination effect,[13],S (FICI ≤ 0.5 (synergism))
same,Fractional inhibitory concentration index (ΣFICI),[13]; combination with fosfomycin,0.5
same,combination effect,[14],S (FICI ≤ 0.5 (synergism))
same,Fractional inhibitory concentration index (ΣFICI),[14]; combination with fosfomycin,0.5
same,combination effect,[15],S (FICI ≤ 0.5 (synergism))
same,Fractional inhibitory concentration index (ΣFICI),[15]; combination with fosfomycin,0.25
same,combination effect,[16],S (FICI ≤ 0.5 (synergism))
same,Fractional inhibitory concentration index (ΣFICI),[16]; combination with fosfomycin,0.25
same,combination effect,[17],P (0.5 < FICI > 1 (partial synergism))
same,Fractional inhibitory concentration index (ΣFICI),[17]; combination with fluconazole,0.75
same,combination effect,[18],P (0.5 < FICI > 1 (partial synergism))
same,Fractional inhibitory concentration index (ΣFICI),[18]; combination with fluconazole,0.75
same,microbial reduction relative to the initial inoculum,[19],≥ 3 log10
same,time of maximum killing rate,[20],8 h
same,time of maximum killing rate / maximum reduction in cell counts,[21],18 h
same,effect on outer membrane (SEM image),[22],perturbation in the membrane and distinct ruptures of the OM integrity
same,IC50,[23],> 100 µM
same,IC50,"[24]; IC50, preincubation 0 min",45 µM
same,IC50,"[24]; IC50, preincubation 10 min",4.5 µM
same,RA (residual activity),"[24]; at 100 μM, preincubation 10 min",4 ± 0.55%
same,remaining activity at 100 µM,"[24]; read-out: RA (residual activity), at 100 μM, preincubation 10 min",7%
same,"physical changes (odor, color, clarity, solubility, and form) after irradiation",[25],no changes occurred
same,stability of the chemical structure after irradiation,[25]; UV-VIS spectrophotometer,confirmed the stability of the chemical structure
"O=[N+]([O-])c1ccc(-c2nn(-c3ccccc3)c3sc(NC(c4ccc[nH]4)P(=O)(Oc4ccccc4)Oc4ccccc4)nc23)cc1 (stereo not drawn) [Compound 6b, Diphenyl(((3-(4-nitrophenyl)-1-phenyl-1H-pyrazolo[4,3-d]thiazol-5-yl)amino)(1H-pyrrol-2-yl)methyl)phosphonate]",zone of inhibition at 10 µM,"[1]; Enterococcus faecalis, KA247, read-out: Average diameter of inhibition zone (ZI)",22 ± 0.55 mm
same,zone of inhibition at 10 µM,"[2]; Staphylococcus aureus, KA112, read-out: Average diameter of inhibition zone (ZI)",23 ± 0.77 mm
same,zone of inhibition at 10 µM,"[3]; Escherichia coli, KA780, read-out: Average diameter of inhibition zone (ZI)",24 ± 0.86 mm
same,zone of inhibition at 10 µM,"[4]; Proteus mirabilis, KA320, read-out: Average diameter of inhibition zone (ZI)",22 ± 0.12 mm
same,zone of inhibition at 10 µM,[5],21 ± 0.91 mm
same,zone of inhibition at 10 µM,[6],21 ± 0.7 mm
same,MIC,[7],0.25 µg/mL
same,MIC,[8],0.125 µg/mL
same,MBC,[8],0.5 µg/mL
same,MIC,[9],0.125 µg/mL
same,MBC,[9],0.5 µg/mL
same,MIC,[10],0.25 µg/mL
same,MBC,[10],1 µg/mL
same,MIC,[11],0.25 µg/mL
same,MFC,[11],1 µg/mL
same,MIC,[12],0.5 µg/mL
same,MFC,[12],1 µg/mL
same,higher activity by MIC,[26],~8 folds
"OC(Cn1cncn1)(Cn1cncn1)c1ccc(F)cc1F [FCA, fluconazole, reference compound]",zone of inhibition at 10 µM,[5],17 ± 0.99 mm
same,zone of inhibition at 10 µM,[6],17 ± 0.15 mm
same,zone of inhibition at 10 µM,[27],17 mm
same,MIC,[11],2 µg/mL
same,MFC,[11],1 µg/mL
same,MIC,[12],4 µg/mL
same,MFC,[12],0.5 µg/mL
same,bactericidal/fungicidal effect,[28],bactericidal and fungicidal activities
same,MFC,[29],2 µg/mL
same,time of maximum killing rate / maximum reduction in cell counts,[21],48 h
NC(N)=NCCC[C@H](NC(=O)[C@@H](N)Cc1ccccc1)C(=O)Nc1ccc2ccccc2c1 [PAβN] (H-Phe-Arg-βNA),EtBr accumulation,[30],increases the accumulation of EtBr

# From publication PMC10685179 (RSC Advances, 2023)
